Data reported in ChEMBL document CHEMBL6103596, “Design, Synthesis, and Biological Evaluation of BODIPY-Caged Resiquimod as a Dual-Acting Phototherapeutic” (J Med Chem, 2025).
Activity calls are given as the source filed them. No cut-off for these calls is given here.

Tests used:
AD293 [1] = test: Cytotoxicity against human AD293 cells assessed as cell viability at 0.1 to 10 uM incubated for 24 hrs by MTT assay; assay type: toxicity, cell-based; settings: ad293, 24 h, dose 0.1-10 µM
Method in brief: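 AD293 cells seeded at 4 × 10^4 cells/well in DMEM with 10% FBS. Next day, compound (100 nM, 1 μM, 10 μM) or vehicle added in serum-free DMEM for 24 h, no irradiation. MTT (5 mg/mL reagent) added for 3 h at 37 °C, formazan dissolved in DMSO, absorbance read at 590 nm. Triplicate wells, four independent experiments.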

[2] = Photophysical property of the compound assessed as fluorescence quantum yield; assay type: physicochemical
[3] = Photorelease activity of the compound in CH3CN assessed as retention time under 532nm laser light by HPLC analysis; assay type: physicochemical
[4] = Photosensitizing ability of the compound assessed as singlet oxygen quantum yield under 600nm monochromatic light irradiation by DPBF based assay relative to control; assay type: functional
Method in brief: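 Singlet oxygen generation followed by the decrease in DPBF absorbance under irradiation. DPBF (20–25 μm) used at 5–10-fold excess over compound (2.5–5 μm).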

[5] = Induction of hydroxyl radical assessed as DMPO-OH radical adduct formation under light irradiation measured after 10 mins by ESR spectra analysis; assay type: functional
Method in brief: (§1)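 ESR spectra recorded with DMPO as spin trap to detect superoxide and/or hydroxyl radical adducts, before and after 10 min irradiation of compound.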

[6] = Induction of superoxide anion radical assessed as DMPO-O2 radical adduct formation under dark condition measured after 10 mins by ESR spectra analysis; assay type: functional; method in brief: as §1
RAW264.7 [7] = test: Effect on iNOS mRNA expression in mouse RAW264.7 cells at 100 nM preincubated with NAC followed by compound addition and measured after 30 mins under 650nm LED light irradiation by real-time PCR analysis; assay type: functional, cell-based
Method in brief: (§2)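 RAW264.7 cells seeded at 0.3 million per 35 mm dish. Next day, pretreated with 10 mM N-acetyl-cysteine for 30 min, then given 100 nM compound and 650 nm LED light for 30 min. Total RNA taken 24 h later and reverse transcribed with random primers. SYBR real-time PCR run for 40 cycles (95/60/72 °C). Quantities calculated by the Ct method. Results given as fold change, means ± SD.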

AD293 [8] = test: Effect on morphological changes in human AD293 cells at 10 uM; assay type: functional, cell-based
Method in brief: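 AD293 cells treated with 10 μM compound, followed by LED irradiation or kept unirradiated, then morphology examined by microscopy.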

[9] = Induction of hydroxyl radical assessed as DMPO-OH radical adduct formation under dark condition measured after 10 mins by ESR spectra analysis; assay type: functional; method in brief: as §1
[10] = Drug uptake in human AD293 cells assessed as increase in red fluorescence at 10 uM measured after 40 mins by fluorescence imaging based analysis; assay type: ADME, cell-based; settings: ad293, 40 min
AD293 [11] = test: Effect on morphological changes in human AD293 cells stable expressing TLR7 at 10 uM pretreated with N-Acetylcysteine for 30 mins followed by compound addition and measured after 30 mins under LED light irradiation at 650 nm by microscopic analysis; assay type: functional, cell-based
Method in brief: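 TLR7-stable AD293 cells seeded at 20,000/well. After 24 h, medium switched to Opti-MEM. 1 h later, 10 mM N-acetyl-cysteine added. 30 min after that, cells given 10 μM compound and exposed to 650 nm LED for 30 min, or shielded from light as control. Cells observed by microscope 24 h after drug treatment.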

[12] = Induction of superoxide anion radical assessed as DMPO-O2 radical adduct formation under light irradiation measured after 10 mins by ESR spectra analysis; assay type: functional; method in brief: as §1
RAW264.7 [13] = test: Effect on TNF-alpha mRNA expression in mouse RAW264.7 cells at 100 nM preincubated with NAC followed by compound addition and measured after 30 mins under 650nm LED light irradiation by real-time PCR analysis; assay type: functional, cell-based; method in brief: as §2
[14] = Drug uptake in human A549 cells assessed as increase in intracellular fluorescence at 1 uM measured after 40 mins by confocal microscopic analysis; assay type: ADME, cell-based; settings: a549, 40 min
Method in brief: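 A549 cells treated with 1 μM compound. Intracellular fluorescence imaged by confocal microscopy (640 nm laser excitation, 650–750 nm band-pass) at 0 and 40 min after treatment.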

[15] = Dark toxicity in human HeLa cells assessed as cell viability at 10 uM under dark condition and measured after 72 hrs by CCK-8 method relative to control; assay type: cell-based; settings: read-out: Activity
Method in brief: (§3)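 A549, HaCaT and HeLa cells seeded at 2 × 10^3 cells/well in phenol red-free DMEM with 10% FBS. After 24 h, medium replaced with 1% DMSO containing 10 μM compound. After 90 min, one plate kept dark and one exposed to 530 or 650 nm LED (30 mW) for 15 min. Plates incubated 72 h, then CCK-8 read at 450 nm. Viability taken relative to dark control. Triplicates (HaCaT six).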

[16] = Dark toxicity in human A549 cells assessed as cell viability at 10 uM under dark condition and measured after 72 hrs by CCK-8 method relative to control; assay type: cell-based; settings: read-out: Activity; method in brief: as §3
[17] = Phototoxicity in human A549 cells assessed as cell viability at 10 uM under 530 ot 650nm 30 mW LED light irradiation and measured after 72 hrs by CCK-8 method relative to control; assay type: functional; settings: A549, light or radiation study, read-out: Activity; method in brief: as §3
[18] = biological target: T1, Toll-like receptor 7 (Homo sapiens) (UniProt Q9NYK1); test: Activation of TLR7 in human AD293 cells assessed as IkappaB-alpha degradation at 10 uM preincubated with NAC followed by compound addition and measured after 30 mins under 650nm red light irradiation by Western blot analysis; assay type: cell-based; settings: filed as activator
T1 sequence (whole entry): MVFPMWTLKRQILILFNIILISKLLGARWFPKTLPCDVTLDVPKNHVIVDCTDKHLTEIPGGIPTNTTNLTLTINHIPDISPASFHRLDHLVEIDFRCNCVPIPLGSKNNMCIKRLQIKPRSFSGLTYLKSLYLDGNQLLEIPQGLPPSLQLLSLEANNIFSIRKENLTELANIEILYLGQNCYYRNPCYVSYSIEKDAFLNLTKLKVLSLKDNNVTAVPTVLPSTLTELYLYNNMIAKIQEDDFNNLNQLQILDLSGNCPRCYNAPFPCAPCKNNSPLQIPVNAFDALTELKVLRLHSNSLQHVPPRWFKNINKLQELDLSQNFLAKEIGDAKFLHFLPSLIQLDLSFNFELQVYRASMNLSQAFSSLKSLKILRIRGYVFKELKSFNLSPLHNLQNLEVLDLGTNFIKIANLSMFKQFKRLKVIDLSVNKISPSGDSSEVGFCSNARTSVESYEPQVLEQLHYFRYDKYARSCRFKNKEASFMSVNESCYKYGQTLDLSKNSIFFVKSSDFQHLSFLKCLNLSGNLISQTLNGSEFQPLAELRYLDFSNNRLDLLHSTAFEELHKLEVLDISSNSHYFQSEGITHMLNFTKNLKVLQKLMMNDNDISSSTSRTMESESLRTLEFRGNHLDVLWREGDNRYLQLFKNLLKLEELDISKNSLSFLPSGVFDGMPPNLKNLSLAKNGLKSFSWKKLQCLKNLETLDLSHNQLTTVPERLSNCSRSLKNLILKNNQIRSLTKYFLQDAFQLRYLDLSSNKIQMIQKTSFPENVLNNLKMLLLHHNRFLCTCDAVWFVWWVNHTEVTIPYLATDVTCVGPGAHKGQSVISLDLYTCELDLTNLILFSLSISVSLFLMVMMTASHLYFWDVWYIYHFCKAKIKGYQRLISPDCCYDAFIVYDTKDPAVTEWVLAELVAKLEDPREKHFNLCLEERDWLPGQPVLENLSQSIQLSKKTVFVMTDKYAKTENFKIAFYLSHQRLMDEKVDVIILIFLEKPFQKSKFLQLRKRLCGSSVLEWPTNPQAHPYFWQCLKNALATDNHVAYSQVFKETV
Method in brief: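 Stable TLR7-expressing AD293 line made by TLR7 plasmid transfection and hygromycin B selection (250 μg/mL, 10 days). Cells pretreated with N-acetyl-cysteine, then given 10 μM compound, with or without 30 min 650 nm red-light irradiation. Lysates run on 10% SDS-PAGE and blotted to PVDF. Total IκB probed (1:1000) with GAPDH loading control, ECL detection. Means of three experiments.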

[19] = Dark toxicity in human HaCaT cells assessed as cell viability at 10 uM under dark condition and measured after 72 hrs by CCK-8 method relative to control; assay type: cell-based; settings: read-out: Activity; method in brief: as §3
[20] = Thermal stability of compound in DMSO-d6 at 37.5 degree C measured before 24 hrs by 1H NMR spectroscopy analysis; assay type: physicochemical
Method in brief: (§4)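 Compound in DMSO-d6 followed by 1H NMR. Degradation taken from the intensity of three signals (one resiquimod, one BODIPY, and the linkage NH), each relative to the DMSO-d6 internal standard, and the three averaged.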

[21] = Phototoxicity in human HeLa cells assessed as cell viability at 10 uM under 530 ot 650nm 30 mW LED light irradiation and measured after 72 hrs by CCK-8 method relative to control; assay type: functional; settings: light or radiation study, read-out: Activity; method in brief: as §3
[22] = Thermal stability of compound in DMSO-d6 at 37.5 degree C measured after 3 days by 1H NMR spectroscopy analysis relative to control; assay type: physicochemical; settings: 72 h; time 3 day; method in brief: as §4
[23] = Photorelease activity of the compound in aqueous medium at 30 uM measured after 1 hr under dark condition by UV-vis spectroscopy analysis; assay type: ADME; settings: buffer
[24] = Thermal stability of compound in DMSO-d6 at 37.5 degree C measured after 2 days by 1H NMR spectroscopy analysis relative to control; assay type: physicochemical; settings: 48 h; time 2 day; method in brief: as §4
[25] = Photorelease activity of the compound in CH3CN at 532nm laser light measured upto 60 mins under air condition by HPLC analysis relative to control; assay type: ADME; set-up: dose or concentration left out as unconfirmed; settings: 1 h
[26] = Phototoxicity in human HaCaT cells assessed as cell viability at 10 uM under 530 ot 650nm 30 mW LED light irradiation and measured after 72 hrs by CCK-8 method relative to control; assay type: functional; settings: light or radiation study, read-out: Activity; method in brief: as §3
[27] = Thermal stability of compound in DMSO-d6 at 37.5 degree C measured after 1 day by 1H NMR spectroscopy analysis relative to control; assay type: physicochemical; settings: 24 h; method in brief: as §4
[28] = Photorelease activity of the compound in CH3CN at 532nm laser light measured upto 60 mins under argon condition by HPLC analysis relative to control; assay type: ADME; set-up: dose or concentration left out as unconfirmed; settings: 1 h
[29] = Photorelease activity of the compound in DMSO-d6 measured after 1 hr under 532nm YAG laser radiation by 1H NMR spectroscopy analysis relative to control; assay type: ADME
[30] = Photorelease activity of the compound in aqueous medium assessed as reduction in lamda maximum at 30 uM measured after 1 hr under 525 nm LED light radiation by UV-vis spectroscopy analysis; assay type: ADME; settings: buffer
[31] = Photorelease activity of the compound in aqueous solution at 30 uM measured upto 200 mins under 660nm 400mW LED light by UV-vis spectroscopy analysis; settings: buffer, 3.333 h
[32] = Photorelease activity of the compound in DMSO-d6 measured after 10 hrs under 660nm 400mW LED light by 1H NMR spectroscopy analysis relative to control; assay type: ADME
[33] = Photorelease activity of the compound in aqueous solution at 30 uM measured upto 200 mins under dark condition by 1H NMR spectroscopy analysis; assay type: ADME; settings: buffer, 3.333 h

SMILES	Activity (AD293 [1])	Activity [2]	Retention_time [3]	Activity [4]	Activity (AD293 [8])	Activity (AD293 [11])	viability at 72 h, 10 µM [15]	viability at 72 h, 10 µM [16]	Activity [18]	viability at 72 h, 10 µM [19]	Activity [20]	Activity [22]	Activity [24]	Activity [27]	other results
CC1=CC(C)=[N+]2C1=C(CO)c1c(C)cc(C)n1[B-]2(F)F	Toxic	0.835	4.15 min	7%											
COCCOCCOCCOc1ccc(/C=C/C2=[N+]3C(=C(CO)c4c(C)cc(/C=C/c5ccc(OCCOCCOCCOC)cc5)n4[B-]3(C)C)C(C)=C2)cc1	Non-toxic			2.2%	inactive	Active; Showed Greater Effect Than Compound 3C									Activity [5]: inactive; Activity [6]: inactive; Activity (RAW264.7 [7]): inactive; Activity [9]: inactive; Drug uptake [10]: Active; Activity [12]: inactive; Activity (RAW264.7 [13]): inactive; Drug uptake [14]: Active
CCOCc1nc2c(N)nc3ccccc3c2n1CC(C)(C)O [RESIQUIMOD]					inactive	inactive	4%	19%	Active	32%					viability at 10 µM [17]: 21%
COCCOCCOCCOc1ccc(/C=C/C2=[N+]3C(=C(CO)c4c(C)cc(/C=C/c5ccc(OCCOCCOCCOC)cc5)n4[B-]3(F)F)C(C)=C2)cc1	Non-toxic	0.554		0.37%											
CCOCc1nc2c(NC(=O)OCC3=C4C(C)=CC(C)=[N+]4[B-](F)(F)n4c(C)cc(C)c43)nc3ccccc3c2n1CC(C)(C)O	Toxic	0.809	6.8 min	3.2%			2%	19%	Active	6%	Not_active	31%	22%	12%	viability at 10 µM [21]: 54%; Activity [23]: Not_active; Activity [25]: ~ 68%; viability at 10 µM [26]: 88%; Activity [28]: ~ 77%; Activity [29]: 100%; Activity [30]: Active
CCOCc1nc2c(NC(=O)OCC3=C4C(C)=CC(/C=C/c5ccc(OCCOCCOCCOC)cc5)=[N+]4[B-](F)(F)n4c(/C=C/c5ccc(OCCOCCOCCOC)cc5)cc(C)c43)nc3ccccc3c2n1CC(C)(C)O	Non-toxic	0.482		0.33%							Not_active	15%	11%	7%	Activity [31]: Active; Activity [32]: ~ 90%; Activity [33]: Not_active
